{"source": "the EternaBench riboswitch data", "system": "MS2 coat protein", "assay": "apparent Kd, MS2 coat protein; higher = weaker binding; RNA-MaP array; FMN 200 µM where present", "procedure,_shortened": "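Stalled E. coli RNA polymerase produced the designs on Illumina sequencing-chip clusters. SNAP-549-labelled MS2 coat protein was added from 0.7 or 1.5 nM, doubling to 3 µM, without and then with constant ligand, in 100 mM Tris-HCl pH 7.5, 80 mM KCl, 4 mM MgCl2, BSA, DTT, yeast tRNA and Tween-20. The apparent Kd is the median of filtered per-cluster fits of green signal normalised to red-channel RNA signal and control-cluster median Fmax.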", "key": {"[1]": {"details": "designed as: OFF switch for flavin mononucleotide, no ligand"}, "[2]": {"details": "ligand present: flavin mononucleotide, designed as: OFF switch for flavin mononucleotide"}, "[3]": {"details": "designed as: ON switch for flavin mononucleotide, no ligand"}, "[4]": {"details": "ligand present: flavin mononucleotide, designed as: ON switch for flavin mononucleotide"}}, "data": [{"sequence": "GGGCGUGAAGGAUAUACAUGAGGAUCACCCAUGUGGGAGGAGAGUGGUGAGGAGGCUGGUAGAAGGUCAGGAUG", "values": [{"measurement": "apparent Kd", "setting": "[1]", "value": 0.0448, "unit": "µM"}, {"measurement": "apparent Kd", "setting": "[2]", "value": 0.0368, "unit": "µM"}]}, {"sequence": "GUCAGCUCGUGAGGAUAUACAACACUGCUUCGGCAGUGUAUUAAGAUCACAUGAGGAUCACCCAUGUAGAAGGCACGAGCUGUU", "values": [{"measurement": "apparent Kd", "setting": "[1]", "value": 0.0138, "unit": "µM"}, {"measurement": "apparent Kd", "setting": "[2]", "value": 0.305, "unit": "µM"}]}, {"sequence": "CAGUACUGAGGAUAUACAUGAGGAUCACCCAUGUGUUCCAGCUUGGAAACUAGCAAAAGUAGAAGGCAGUACUG", "values": [{"measurement": "apparent Kd", "setting": "[1]", "value": 0.0148, "unit": "µM"}, {"measurement": "apparent Kd", "setting": "[2]", "value": 0.158, "unit": "µM"}]}, {"sequence": "GAGUGGAAGGCCGCUACAUGAGGAUCACCCAUGUGCUAAGCACAGGAUAUCGCGUGGGCCCGACGCGAGAAGGGUGACGGCCUG", "values": [{"measurement": "apparent Kd", "setting": "[3]", "value": 0.582, "unit": "µM"}, {"measurement": "apparent Kd", "setting": "[4]", "value": 0.246, "unit": "µM"}]}, {"sequence": "GCACUGGCAGGAUAUACAUGAGGAUCACCCAUGUGAUCCCUUAAGUACAAAAGUACAAGUAGAAGGGCCUGUGC", "values": [{"measurement": "apparent Kd", "setting": "[1]", "value": 0.771, "unit": "µM"}, {"measurement": "apparent Kd", "setting": "[2]", "value": 0.188, "unit": "µM"}]}, {"sequence": "GCCCUUCGUGGAAGGGCAAAAGGACAGGAUAUCGCUUAAACAUGAGGAUCACCCAUGUCCGUUAACGAGAAGGGUCGAAUAAAU", "values": [{"measurement": "apparent Kd", "setting": "[3]", "value": 0.0642, "unit": "µM"}, {"measurement": "apparent Kd", "setting": "[4]", "value": 0.012, "unit": "µM"}]}, {"sequence": "AUCAGCUCGUCAGGAUAUACGUCACUGCGUCAGCAGUGUGGUAAGAUCACAUGAGGAUCACCCAUGUAGAAGGGACGCGCUGAU", "values": [{"measurement": "apparent Kd", "setting": "[1]", "value": 0.0133, "unit": "µM"}, {"measurement": "apparent Kd", "setting": "[2]", "value": 0.226, "unit": "µM"}]}, {"sequence": "GGUCAGGGUGUGAGGAUAUUUACCUAUCACAGUGUGAAGAAGGCACAUGAGGAUCACCCAUGUUAACUGCGGGC", "values": [{"measurement": "apparent Kd", "setting": "[1]", "value": 0.0517, "unit": "µM"}, {"measurement": "apparent Kd", "setting": "[2]", "value": 0.0767, "unit": "µM"}]}, {"sequence": "GCGAAUUUGUGAGGAUAUACAUAAUUUAUAACUGUAGAAGGCACAAACCUCAAGACAUGAGGAUCACCCAUGUGGAAUUUCGCU", "values": [{"measurement": "apparent Kd", "setting": "[1]", "value": 0.131, "unit": "µM"}, {"measurement": "apparent Kd", "setting": "[2]", "value": 0.192, "unit": "µM"}]}, {"sequence": "GAAAAGGUAGGAUAUACGAAAAAAAAGGGUAGAAAAAAAACACAUGAGGAUCACCCAUGUAGAAGGACCAAAAG", "values": [{"measurement": "apparent Kd", "setting": "[1]", "value": 0.0319, "unit": "µM"}, {"measurement": "apparent Kd", "setting": "[2]", "value": 0.0941, "unit": "µM"}]}, {"sequence": "GUAGGGAUUACAUGAGGAUCACCCAUGUCAGAACGGGUAAUCAGAAGGUAUUAUUAGGGAGAGGGUAAGGAUAUGAUUUUUUAU", "values": [{"measurement": "apparent Kd", "setting": "[3]", "value": 0.433, "unit": "µM"}, {"measurement": "apparent Kd", "setting": "[4]", "value": 0.344, "unit": "µM"}]}, {"sequence": "UCGCCUUAGUAAGGAUAUCACAUGAGGAUCACCCAUGUGGGCGUGACACGGUGAGAAGGUACGCGGCGAAGGUGCCAAGGCAUC", "values": [{"measurement": "apparent Kd", "setting": "[1]", "value": 0.387, "unit": "µM"}, {"measurement": "apparent Kd", "setting": "[2]", "value": 0.044, "unit": "µM"}]}, {"sequence": "GUAGCUAUCGGAGGAUAUUCAUACCGGAAACGGACAUGAGGAUCACCCAUGUCGCGAAAGCGUUGGGAGAAGGCCGAUAGCUAC", "values": [{"measurement": "apparent Kd", "setting": "[3]", "value": 0.237, "unit": "µM"}, {"measurement": "apparent Kd", "setting": "[4]", "value": 0.0214, "unit": "µM"}]}, {"sequence": "UCAUUUCUGUAAGGAUAUUAAAACAUGACGAUACAUGAGGAUCACCCAUGUUAAGAAGGUACAAAUACAUAUAAUGCAAUGUUC", "values": [{"measurement": "apparent Kd", "setting": "[1]", "value": 0.0157, "unit": "µM"}, {"measurement": "apparent Kd", "setting": "[2]", "value": 0.0148, "unit": "µM"}]}, {"sequence": "UUACGUCCCAUUUACAUGAGGAUCACCCAUGUCGAAAGACAUGAGGAUAUGCUACCUAAUUGGUAGCAGAAGGCAUGGACGUCG", "values": [{"measurement": "apparent Kd", "setting": "[3]", "value": 0.662, "unit": "µM"}, {"measurement": "apparent Kd", "setting": "[4]", "value": 0.347, "unit": "µM"}]}, {"sequence": "UGAUAGGACAGAGGAUAUACCGAUAGGAUCUACUAUCGAACAAUCCUCACAUGAGGAUCACCCAUGUAGAAGGCUGUCCUAUCU", "values": [{"measurement": "apparent Kd", "setting": "[1]", "value": 0.0252, "unit": "µM"}, {"measurement": "apparent Kd", "setting": "[2]", "value": 0.284, "unit": "µM"}]}, {"sequence": "GGAGGACAUGAGGAUCACCCAUGUGGAUGGGCGCUAGGAUAUGCGUGCGGGAAGAGUGGAGCAGAAGGAGUGGGUU", "values": [{"measurement": "apparent Kd", "setting": "[3]", "value": 0.0483, "unit": "µM"}, {"measurement": "apparent Kd", "setting": "[4]", "value": 0.0422, "unit": "µM"}]}, {"sequence": "AUUGAGAUAGCGAUAUGAUCGAGAGAUCAUGUCGCUAAGUUUAGAAGGACAUGAGGAUCACCCAUGUAGGAUAUGGGAGUAGAA", "values": [{"measurement": "apparent Kd", "setting": "[3]", "value": 0.128, "unit": "µM"}, {"measurement": "apparent Kd", "setting": "[4]", "value": 0.0575, "unit": "µM"}]}, {"sequence": "UCGCUGCGAGGAUAUACAUGAGGAUCACCCAUGUACGGGUCCGGGUCUUUGUCUAUUGGUAGAAGGCGCAGUGA", "values": [{"measurement": "apparent Kd", "setting": "[1]", "value": 0.0557, "unit": "µM"}, {"measurement": "apparent Kd", "setting": "[2]", "value": 0.175, "unit": "µM"}]}, {"sequence": "UUUAUUUUUACAGGAUAUCAUCUAUAUAACUCAUGCAAAUGUUUACAUGAGGAUCACCCAUGUUAUGAGAAGGGUAUUGAAACA", "values": [{"measurement": "apparent Kd", "setting": "[3]", "value": 0.361, "unit": "µM"}, {"measurement": "apparent Kd", "setting": "[4]", "value": 0.216, "unit": "µM"}]}, {"sequence": "UUCAGGGAUCAAGGAUAUCUAUAUUCAUGAGGACAUGAGGAUCACCCAUGUUGAUUACCCAUGAGGGAGAAGGUGAACAUGAGG", "values": [{"measurement": "apparent Kd", "setting": "[3]", "value": 0.0442, "unit": "µM"}, {"measurement": "apparent Kd", "setting": "[4]", "value": 0.0187, "unit": "µM"}]}, {"sequence": "GCGUUCUUGUAGAAGGUACAUACAAUAUCUUUUUAACACAUGACACAUGAGGAUCACCCAUGUUGUAAGGAUAUACAUGAACGC", "values": [{"measurement": "apparent Kd", "setting": "[3]", "value": 0.0068, "unit": "µM"}, {"measurement": "apparent Kd", "setting": "[4]", "value": 0.00691, "unit": "µM"}]}, {"sequence": "AAAUAAGUUGCAGGAUAUUAUUUUUAAUAAAUAUAAGAAGGGCAACAAACCUCACAUGAGGAUCACCCAUGUACCCAUGCAUCU", "values": [{"measurement": "apparent Kd", "setting": "[1]", "value": 0.0978, "unit": "µM"}, {"measurement": "apparent Kd", "setting": "[2]", "value": 0.0384, "unit": "µM"}]}, {"sequence": "UUAUACGUUGAGGAUAUGCGACUUUUUUUAGUUGUAGAAGGCGAUACAUGAGGAUCACCCAUGUUUAUGGGCAU", "values": [{"measurement": "apparent Kd", "setting": "[1]", "value": 0.166, "unit": "µM"}, {"measurement": "apparent Kd", "setting": "[2]", "value": 0.218, "unit": "µM"}]}, {"sequence": "GUCAGCUCGUGAGGAUAUACAACACUGCUUCGGCAGUGUAAUAAGAUCACAUGAGGAUCACCCAUGUAGAAGGCACGAGCUGAU", "values": [{"measurement": "apparent Kd", "setting": "[1]", "value": 0.012, "unit": "µM"}, {"measurement": "apparent Kd", "setting": "[2]", "value": 0.25, "unit": "µM"}]}, {"sequence": "UUGGAGUUCGUAGGAUAUGUAGGAUAUUCCUACAUGAGGAUCACCCAUGUUGACAUGGAGGAAGGACAGAAGGACGAGCUCCAU", "values": [{"measurement": "apparent Kd", "setting": "[3]", "value": 0.206, "unit": "µM"}, {"measurement": "apparent Kd", "setting": "[4]", "value": 0.225, "unit": "µM"}]}, {"sequence": "GUGUAGAUAUCAGGAUAUCUAUUUCCUACAUGAGGAUCACCCAUGUAGAUGAUCACCCAUGUAAAGGAGAAGGGAUGUCUAUAC", "values": [{"measurement": "apparent Kd", "setting": "[3]", "value": 0.163, "unit": "µM"}, {"measurement": "apparent Kd", "setting": "[4]", "value": 0.138, "unit": "µM"}]}, {"sequence": "GUGAACAUGAGGAUCACCCAUGUAGCUCACUGCCAGUGGCUACAGGAUAUAGCACCUCGAGAGUGCUAGAAGGGUGGCCUAGAA", "values": [{"measurement": "apparent Kd", "setting": "[3]", "value": 0.106, "unit": "µM"}, {"measurement": "apparent Kd", "setting": "[4]", "value": 0.0339, "unit": "µM"}]}]}
